# ChEMBL document CHEMBL1629588, “Ambuic acid inhibits the biosynthesis of cyclic peptide quormones in gram-positive bacteria” (Antimicrob Agents Chemother, 2009)
# Calls of active or inactive are those of the source. No cut-off for these calls is given here.
# Columns and labels:
# [1] = system: Staphylococcus aureus; assay: Inhibition of hemolysin production in Staphylococcus aureus 12600T assessed as decrease in hemolytic zone on sheep blood agar at 10 mM after 16 to 48 hrs […]; format: functional, organism-based; conditions: TDE = time-dependent effect
# Summary of the method: (§1)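 Inhibitor in 50% acetonitrile (5 µl) spotted on sheep blood agar and dried. Plate incubated at 37°C; hemolytic clearance zone around colonies observed and photographed at 16, 24 and 48 h.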
# [2] = system: Staphylococcus aureus; assay: Inhibition of hemolysin production in Staphylococcus aureus 12600T assessed as decrease in hemolytic zone on sheep blood agar at 5 to 20 mM upto 48 hrs […]; format: functional, organism-based; summary of the method: as §1
# [3] = system: Listeria innocua; assay: Inhibition of quormone LsrD826 biosynthesis in Listeria innocua ATCC 33090T at 100 uM by LC/MS analysis; format: functional, organism-based
# Summary of the method: (§2)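 L. innocua ATCC 33090T overnight culture (25 µl) grown 15 h in 5 ml chemically defined medium. Filtered supernatant loaded on C18 cartridge, washed with 10% acetonitrile/0.1% TFA, eluted with 60% acetonitrile/0.1% TFA. Eluate analysed by LC/MS monitoring m/z 699 (LsrD698) and m/z 827 (LsrD826).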
# [4] = system: Staphylococcus aureus; assay: Inhibition of hemolysin production in Staphylococcus aureus 12600T assessed as decrease in hemolytic zone on sheep blood agar at 20 mM after 16 to 48 hrs […]; format: functional, organism-based; conditions: TDE = time-dependent effect; summary of the method: as §1
# [5] = system: Staphylococcus aureus; assay: Inhibition of agr quorom sensing in Staphylococcus aureus 8325-4 harboring pSB2035 assessed as […] at 50 to 200 uM after 7 hrs by GFP assay; format: functional, organism-based
# Summary of the method: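 S. aureus 8325-4(pSB2035) washed and serially subcultured (1/20 twice, 2 h each), then diluted 1/50 into 200 µl medium with inhibitor, shaken 7 h. OD620 read; cells washed twice in PBS, GFP fluorescence read (ex 490/em 525 nm). Triplicate, mean ± SD. Quenching control: 200 µM added to washed untreated cells, fluorescence followed 15 min.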
# [6] = system: Enterococcus faecalis; assay: Antimicrobial activity against Enterococcus faecalis OG1RF assessed as growth inhibition at <1 mM after 5 hrs; format: functional
# Summary of the method: (§3)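 E. faecalis OG1RF overnight culture (3 µl) inoculated into 0.5 ml THB with sample, grown 5 h at 37°C. Growth read as OD660. Supernatant (25 µl, after 9,100 x g spin) mixed with 0.5 ml azocoll suspension, 4 h at 170 rpm, centrifuged, gelatinase read as OD540. Duplicate experiments, mean ± SD.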
# [7] = system: Staphylococcus aureus; assay: Inhibition of agr quorom sensing in Staphylococcus aureus 8325-4 harboring pSB2035 assessed as […] at 50 to 200 uM after 7 hrs by GFP fluorescence reporter gene assay
# [8] = system: Enterococcus faecalis; assay: Inhibition of gelatinase production in Enterococcus faecalis OG1RF after 5 hrs; format: functional; summary of the method: as §3
# [9] = system: Staphylococcus aureus; assay: Inhibition of hemolysin production in Staphylococcus aureus 12600T assessed as decrease in hemolytic zone on sheep blood agar at 5 mM after 16 to 48 hrs […]; format: functional, organism-based; conditions: TDE = time-dependent effect; summary of the method: as §1
# [10] = system: Enterococcus faecalis; assay: Inhibition of GBAP biosynthesis in Enterococcus faecalis OU510 harboring pQU2200 and pQU2301 assessed as proteolytic processing of Hexahistidine-tagged FsrD after 5 hrs by Western blot analysis; format: functional, organism-based
# Summary of the method: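 OU510 carrying pQU2200 (FsrB') and pQU2301 (His6-tagged FsrD) inoculated (6 µl overnight culture) into 1.0 ml THB with inhibitor at various concentrations. Nisin added at 2 h to induce, cells harvested 3 h later. Cells boiled in SDS-PAGE sample buffer; extracts analysed by Western blot with anti-His-tag antibody. Supernatant GBAP activity read by OU510 gelatinase induction.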
# [11] = system: Listeria innocua; assay: Inhibition of quormone LsrD698 biosynthesis in Listeria innocua ATCC 33090T at 100 uM by LC/MS analysis; format: functional, organism-based; summary of the method: as §2
# [12] = system: Enterococcus faecalis; assay: Inhibition of gelatinase production in GBAP-negative Enterococcus faecalis OU510 at 100 uM after 5 hrs in presence of GBAP; format: functional, organism-based
# Summary of the method: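 Overnight E. faecalis OU510 (3 µl) grown 5 h in 0.5 ml THB containing 100 µM inhibitor plus synthetic GBAP at various concentrations. Supernatant gelatinase measured by azocoll assay (OD540), growth by OD660. Duplicate experiments; gelatinase/growth ratio computed per experiment and averaged.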
# [13] = system: Enterococcus faecalis; assay: Inhibition of gelatinase production in Enterococcus faecalis OG1RF at <1 mM after 5 hrs; format: functional; summary of the method: as §3
# [14] = system: Staphylococcus aureus; assay: Inhibition of quormone AIP-I biosynthesis in Staphylococcus aureus 12600T at 50 uM by LC/MS analysis; format: functional, organism-based
# Summary of the method: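 S. aureus 12600T overnight culture (20 µl) inoculated into 2 ml TSB-YE, grown 15 h. Filtered (0.22 µm) supernatant (40 µl) analysed by C18 LC/ESI-TOF MS, 20–40% acetonitrile in 0.05% TFA, 0.2 ml/min, 30°C. Extracted ion chromatogram at m/z 961–962.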
smiles,measurement,setting,value
CCCCC/C=C/C1=C(CO)[C@H](O)[C@H]2O[C@@]2(C/C=C(\C)C(=O)O)C1=O [AMBUIC ACID],inhibition,[1],tde
same,inhibition,[2],Dose-dependent effect
same,inhibition,[3],Active
same,inhibition,[4],tde
same,inhibition,[5],Active
same,Activity,[6],inactive
same,inhibition,[7],Active
same,IC50,[8],10 µM
same,inhibition,[9],tde
same,inhibition,[10],Active
same,inhibition,[11],Active
same,inhibition,[12],inactive
same,Activity,[13],Active
same,inhibition,[14],Active
